Compound activity from PubChem BioAssay.
hERG protect: hERG rescue from dofetilide block, primary screen, cell-based, CHO-hERG, FluxOR thallium flux, dofetilide IC70; dofetilide IC70 present; activation (rescue from dofetilide block), less the hit threshold, % at 10 µM; 0.51% of 310,000 active;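 active = activation above the mean of controls blocked by dofetilide plus 5 SD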;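 note: thallium influx through hERG after potassium depolarization seen as dye fluorescence rise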
Target sequence (Q12809 whole entry, looked up): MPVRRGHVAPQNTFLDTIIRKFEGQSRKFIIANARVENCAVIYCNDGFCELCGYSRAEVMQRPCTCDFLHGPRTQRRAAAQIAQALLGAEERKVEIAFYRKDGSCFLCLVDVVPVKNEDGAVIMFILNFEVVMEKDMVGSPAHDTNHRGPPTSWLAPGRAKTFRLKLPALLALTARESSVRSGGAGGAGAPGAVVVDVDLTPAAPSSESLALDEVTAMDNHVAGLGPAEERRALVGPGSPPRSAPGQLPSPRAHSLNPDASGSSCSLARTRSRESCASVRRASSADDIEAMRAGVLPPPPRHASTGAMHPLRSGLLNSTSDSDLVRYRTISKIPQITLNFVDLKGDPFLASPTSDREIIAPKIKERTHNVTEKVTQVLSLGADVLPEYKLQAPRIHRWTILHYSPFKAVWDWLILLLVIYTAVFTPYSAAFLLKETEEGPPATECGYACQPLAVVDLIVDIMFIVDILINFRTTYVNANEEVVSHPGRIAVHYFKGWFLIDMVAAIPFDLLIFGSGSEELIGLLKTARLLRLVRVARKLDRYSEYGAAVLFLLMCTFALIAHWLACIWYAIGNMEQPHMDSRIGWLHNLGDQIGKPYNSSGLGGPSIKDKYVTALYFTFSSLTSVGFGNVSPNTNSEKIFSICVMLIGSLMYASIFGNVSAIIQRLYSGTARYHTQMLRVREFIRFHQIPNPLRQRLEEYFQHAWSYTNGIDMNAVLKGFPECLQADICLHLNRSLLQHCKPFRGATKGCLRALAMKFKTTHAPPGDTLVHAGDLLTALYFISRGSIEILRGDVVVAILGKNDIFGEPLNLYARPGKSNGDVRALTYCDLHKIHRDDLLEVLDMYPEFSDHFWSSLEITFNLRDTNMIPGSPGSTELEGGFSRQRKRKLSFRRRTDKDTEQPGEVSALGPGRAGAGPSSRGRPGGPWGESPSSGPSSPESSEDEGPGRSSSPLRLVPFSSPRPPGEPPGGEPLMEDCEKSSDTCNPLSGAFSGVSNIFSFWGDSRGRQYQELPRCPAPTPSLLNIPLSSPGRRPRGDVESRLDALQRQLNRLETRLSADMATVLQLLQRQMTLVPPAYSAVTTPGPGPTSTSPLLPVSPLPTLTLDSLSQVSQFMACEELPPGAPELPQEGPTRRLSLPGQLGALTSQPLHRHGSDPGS
KCNK9 block: KCNK9 potassium channel inhibitors, primary screen, HEK293 cells, thallium flux. 1.2% of 310,000 active. AID 488922, 2010. B-score at 10 µM. FluxOR thallium flux fluorescence; active compounds read low. Potassium channel subfamily K member 9 (Homo sapiens), Q9NPC2;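 active = ratio B-score over 3 SD below the library mean, with starting fluorescence within 5 SD of its mean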;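 note: negative B-score means less thallium flux so channel inhibition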
KCNK3 block: human KCNK3 channel inhibitors, primary screen, CHO cells, FluxOR thallium flux, B-score. FluxOR fluorescence; active compounds read low. B-score at 10 µM. 0.84% of 340,000 active;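 active = B-score under library mean minus 4 SD, starting fluorescence ratio at most library mean plus 5 SD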;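 note: more negative B-score means stronger inhibition of thallium flux through KCNK3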
KCNQ1 inh: inhibitors of human KCNQ1 channel, primary screen, cell-based, thallium flux, high-throughput. Potassium voltage-gated channel subfamily KQT member 1 (Homo sapiens), P51787. CHO-K1 KCNQ1, FluxOR thallium flux fluorescence; active compounds read high. B-score at 10 µM. 1.3% of 310,000 active. AID 2642, 2010;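 active = compounds whose thallium flux B-score, printed positive for inhibition, exceeds three library SD while starting fluorescence stays within three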;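 note: channel opened by potassium depolarization with thallium stimulus after 20 min compound exposure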
KCNQ1 pot: potentiators or activators of KCNQ1 channel, primary screen, cell-based, thallium flux, high-throughput. CHO-K1 KCNQ1, thallium flux FluxOR fluorescence; active compounds read high. B-score at 10 µM. AID 2648, 2010. Potassium voltage-gated channel subfamily KQT member 1 (Homo sapiens), P51787. 0.35% of 310,000 active;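 active = fluorescence ratio B-score, a plate-corrected score, at least three library SD, with initial intensity B-score within 5 SD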
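Assay system: stable KCNQ1 CHO-K1 line; medium: assay buffer, equal DMSO in all wells; timing: 90 min dye loading and 20 min compound exposure, both at room temperature; technique: kinetic FluxOR thallium fluorescence, 10-s 1-Hz baseline, 110-s post-stimulus read; read-out basis: B score of baseline-normalized fluorescence ratio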
KCNK3 confirm: retest of human KCNK3 channel inhibitors, confirmation, CHO cells, FluxOR thallium flux, triplicate; 99% of 2,400 active; FluxOR fluorescence; 0% buffer, 100% carvedilol maximal block; AID 651638, 2012; shares compounds with KCNK3 block; ratio percent of control, % at 10 µM;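 active = ratio percent of control, averaged over triplicates, above buffer control mean plus 5 SD, cut at about 64% in these data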;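 note: ratio is the fluorescence rise from min to max over baseline after thallium stimulus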
KCNK3 uninduced: thallium flux inhibition in non-induced cells, primary screen, counter-screen for KCNK3 inhibitor project, cell-based, non-induced KCNK3 line, FluxOR thallium, triplicate | thallium flux ratio (lower = more inhibition) at 10 µM | 40% of 2,400 active | non-induced KCNK3 parental cells; active compounds read low | AID 651747, 2012 | shares compounds with KCNK3 block;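 active = thallium flux ratio, averaged over three wells, more than 5 SD below the buffer control mean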;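 note: host cells are CHO cells without KCNK3 induction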
Numbers stand for hits; 0 = inactive; - = not tested or not shown. A selection: hits, their analogues and other compounds. The true share with any hit is near 3.1%.

SMILES	hERG protect	KCNK9 block	KCNK3 block	KCNQ1 inh	KCNQ1 pot	KCNK3 confirm	KCNK3 uninduced
CC(C)(C)OC(=O)NCCCC[C@H](NC(=O)c1[nH]cnc1C(=O)N[C@@H](Cc1ccccc1)C(=O)OC(C)(C)C)C(=O)OC(C)(C)C	0	0	0	0	0	-	-
N#CC1(NC(=O)CN2C(=O)c3ccc([N+](=O)[O-])cc3C2=O)CCCCC1	0	0	0	0	0	-	-
Cc1ccc(C)c(CSC2=NCCN2S(=O)(=O)c2ccccc2)c1	0	-7.9	-11	0	0	129	0.15
COC(=O)c1ccc(NC(=O)c2cc[n+]([O-])cc2)cc1	0	0	0	0	0	-	-
COc1ccc(Cl)cc1NC(=O)CN(C)CC(=O)Nc1ccccc1-c1ccccc1	0	0	-9.71	0	0	99.0	0
CCC(C)c1ccc(NC(=O)Nc2cccnc2)cc1 (centres undefined)	0	0	-9.7	0	0	119	0.15
Cc1cccc(OCC(=O)Nc2ccccc2N2CCCC2)c1C	0	0	-9.8	0	0	118	0.14
Cc1noc(C)c1COc1cccc(C(=O)OCCOc2ccc(F)cc2)c1	0	0	-14	0	0	116	0
Cc1ccc(NC(=O)C(=O)NCCCN2CCOCC2)c(C)c1	0	0	0	0	0	-	-
COCCN(C(=O)COC(=O)/C=C/c1ccc2ccccc2n1)c1c(N)n(Cc2ccccc2)c(=O)[nH]c1=O	0	0	-12.1	0	0	55.0	0
CCCN1C(=O)/C(=N\OCC(=O)NCC(F)(F)F)c2ccccc21	0	0	0	0	0	-	-
CSc1ncc(Cl)c(C(=O)NCc2cccnc2)n1	0	0	0	0	0	-	-
Cc1ccccc1-n1nnnc1SCC(=O)NC1CC1	-	-	0	-	-	-	-
CCC1SC2=NC(C)=C(C(=O)OC)C(c3cccs3)N2C1=O (centres undefined)	0	0	-13	0	0	89	0
CCN(C(=O)COC(=O)CSc1cc(C)c2ccccc2n1)c1ccccc1	0	0	-9.6	0	0	97.3	0
O=S(=O)(c1ccccc1)N1CCN=C1SCc1c(F)cccc1Cl	0	0	-11	0	0	121	0.14
COc1ccc(CCNC(=O)CSc2cn(Cc3cccc(C)c3)c3ccccc23)cc1OC	0	0	-9.15	0	0	104.7	0
O=C(COc1ccc(Cl)cc1)N(Cc1ccccc1)c1nc(-c2ccccc2)cs1	0	0	0	0	0	-	-
CC1=C(C(=O)OCc2ccc(C)cc2)C(c2ccc(O)c([N+](=O)[O-])c2)NC(=O)N1 (centres undefined)	0	0	0	0	0	-	-
Cc1cccc(N=c2oc3cc(O)ccc3cc2C(N)=O)c1	0	0	-8.8	0	0	113	0
C=CCOc1cccc(/C=C2\C(=O)N(Cc3ccc(C)cc3)C(C)=C2C(=O)OC)c1	0	0	0	0	0	-	-
CC(C)C(NCC(=O)Nc1ccccc1C(=O)NC1CC1)c1ccccc1 (centres undefined)	-	-	0	-	-	-	-
CCOC(=O)Cn1c(CN2CCN(C(c3ccccc3)c3ccccc3)CC2)nc2c1c(=O)n(C)c(=O)n2C	0	0	-8.8	0	0	102	0
CCOC(=O)c1c(NC(=O)Cn2c(C)nc3ccccc32)sc2c1CCC2	0	0	-9.36	0	0	102.0	0
CC(C)(C)c1cc(CCC(=O)NN)cc(C(C)(C)C)c1O	0	0	0	0	0	-	-
SMILES	hERG protect	KCNK9 block	KCNK3 block	KCNQ1 inh	KCNQ1 pot	KCNK3 confirm	KCNK3 uninduced
Cc1cccc(OCCCSc2nc3ccccc3[nH]2)c1	0	0	-8.9	0	0	126	0.12
C=CCNC(=O)C(=O)N/N=C/c1ccco1	0	0	0	0	0	-	-
Cc1ccc(OCC(=O)NNC(=O)c2ccccc2OCc2c(C)noc2C)cc1	0	0	-8.72	0	0	94.3	0
COc1ccc([N+](=O)[O-])cc1NC(=O)c1ccc(CN(c2ccccc2)S(C)(=O)=O)cc1	0	0	0	0	0	-	-
Cc1ccc(OC(C)C(=O)OCC(=O)Nc2sccc2C(N)=O)cc1 (centres undefined)	-	-	0	-	-	-	-
COCCN(C(=O)COC(=O)c1c(NC(C)=O)sc(C)c1C)c1c(N)n(Cc2ccccc2)c(=O)[nH]c1=O	0	0	-9.39	0	0	97.0	0
O=C(Nc1cccc(-c2nc3ccccc3[nH]2)c1)c1ccccn1	0	-7.07	-12.6	0	0	108.7	0
COc1ccc(C2/C=C\CN(C(=O)c3ccc(C)cc3)[C@H](Cc3ccccc3)C(=O)N2Cc2ccc(F)cc2)cc1 (some centres undefined)	0	0	0	0	0	-	-
O=C(c1cccc2ccccc12)C1CCCN(C(=O)c2ccc(N3CCOCC3)cc2)C1 (centres undefined)	0	0	-9.27	0	0	98.7	0
Cc1cc(CN2CCOCC2)c(O)c(C2(C)CCCCC2)c1	0	0	-9.7	0	0	108	0
CSC1=NSC2=NC(=O)/C(=C\c3coc4ccccc4c3=O)C(=N)N12	-	-	0	-	-	-	-
O=C(O)C(Cc1ccccc1)N1C(=O)/C(=C/c2cccnc2)SC1=S (centres undefined)	0	0	0	0	0	-	-
C=CCn1c(-c2ccccc2)cc(SC)c(C#N)c1=O	0	0	-9.5	0	0	84	0
O=C(/C=C/c1cccc([N+](=O)[O-])c1)NCCSCc1c(Cl)cccc1Cl	0	0	0	0	0	-	-
CC1CCN(c2ccccc2NC(=O)c2ccc(Br)o2)CC1	0	-8	-9	0	0	126	0.15
CCN(Cc1ccncc1)C(=O)c1cc(COc2ccc(F)cc2Cl)on1	0	0	0	0	0	-	-
c1cncc(CNc2ncnc3sc4c(c23)CCCC4)c1	0	0	0	0	0	-	-
Cc1ccc(C)c(N2CCN(S(=O)(=O)c3cccc4cccnc34)CC2)c1	0	0	-9.9	0	0	116	0.15
CC(Oc1ccccc1)C(=O)Nc1cccc(-c2nc3ccccc3[nH]2)c1 (centres undefined)	0	-7.36	-11.2	0	0	100.3	0.142
O=C1OC[C@H](Cc2ccc3c(c2)OCO3)/C1=C\c1ccc2c(c1)OCO2	0	0	-9.73	0	0	133.3	0
CCC(C)C(NC(=O)C1CCC(C)CC1)C(=O)NCc1ccccn1 (centres undefined)	0	0	0	0	0	-	-
COC(=O)c1sccc1NC(=O)c1ccc(C(C)C)cc1	0	0	-11.2	0	0	100.3	0
O=C(Nc1cccc(Cl)c1)ON=C1c2ccccc2-c2ccccc21	0	0	-8.9	0	0	135	0.13
CN1C(=O)CCC(CCC(=O)O)(c2ccccc2O)C1=O (centres undefined)	0	0	0	0	0	-	-
